Source: ChEMBL document CHEMBL1287651, “Synthesis and in vitro antibacterial activity of fluoroquinolone derivatives containing 3-(N'-alkoxycarbamimidoyl)-4-(alkoxyimino) pyrrolidines” (2010)
Converted amounts (≈) assume the structure as drawn.

What was measured:
Format in all cases: functional
[1] = system: Enterococcus faecium; assay: Antibacterial activity against Enterococcus faecium 08-2 after 18 to 24 hrs by twofold serial dilution method
How it was run: (§1)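 MIC determined by the standard twofold serial dilution method on agar media, screening against Gram-positive and Gram-negative strains. Levofloxacin and gemifloxacin were run alongside as reference drugs.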

[2] = system: Staphylococcus epidermidis; assay: Antibacterial activity against methicillin-resistant Staphylococcus epidermidis 09-4 after 18 to 24 hrs by twofold serial dilution method
How it was run: (§2)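 Standard twofold serial agar dilution method on agar media for MIC determination. Screened against representative Gram-positive and Gram-negative strains. Levofloxacin and GMFX served as control drugs.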

[3] = system: Pseudomonas aeruginosa; assay: Antibacterial activity against Pseudomonas aeruginosa 09-32 after 18 to 24 hrs by twofold serial dilution method; how it was run: as §1
[4] = system: Staphylococcus epidermidis; assay: Antibacterial activity against methicillin-resistant Staphylococcus epidermidis 09-3 after 18 to 24 hrs by twofold serial dilution method; how it was run: as §2
[5] = system: Enterococcus faecium; assay: Antibacterial activity against Enterococcus faecium 08-7 after 18 to 24 hrs by twofold serial dilution method; how it was run: as §1
[6] = system: Streptococcus pneumoniae; assay: Antibacterial activity against Streptococcus pneumoniae 08-4 after 18 to 24 hrs by twofold serial dilution method; how it was run: as §1
[7] = system: Pseudomonas aeruginosa; assay: Antibacterial activity against Pseudomonas aeruginosa 09-33 after 18 to 24 hrs by twofold serial dilution method; how it was run: as §1
[8] = system: Streptococcus pneumoniae; assay: Antibacterial activity against Streptococcus pneumoniae 08-2 after 18 to 24 hrs by twofold serial dilution method; how it was run: as §1
[9] = system: Klebsiella pneumoniae; assay: Antibacterial activity against Klebsiella pneumoniae 09-23 after 18 to 24 hrs by twofold serial dilution method; how it was run: as §1
[10] = system: Enterococcus faecalis; assay: Antibacterial activity against Enterococcus faecalis 08-10 after 18 to 24 hrs by twofold serial dilution method; how it was run: as §1
[11] = system: Pseudomonas aeruginosa; assay: Antibacterial activity against Pseudomonas aeruginosa ATCC 27853 after 18 to 24 hrs by twofold serial dilution method; how it was run: as §1
[12] = system: Staphylococcus epidermidis; assay: Antibacterial activity against methicillin-sensitive Staphylococcus epidermidis 09-6 after 18 to 24 hrs by twofold serial dilution method; how it was run: as §2
[13] = system: Escherichia coli; assay: Antibacterial activity against Escherichia coli 08-21 after 18 to 24 hrs by twofold serial dilution method; how it was run: as §1
[14] = system: Staphylococcus epidermidis; assay: Antibacterial activity against methicillin-resistant Staphylococcus epidermidis 09-2 after 18 to 24 hrs by twofold serial dilution method; how it was run: as §2
[15] = system: Staphylococcus aureus; assay: Antibacterial activity against methicillin-resistant Staphylococcus aureus 08-1 after 18 to 24 hrs by twofold serial dilution method; how it was run: as §2
[16] = system: Escherichia coli; assay: Antibacterial activity against Escherichia coli 08-22 after 18 to 24 hrs by twofold serial dilution method; how it was run: as §1
[17] = system: Staphylococcus aureus; assay: Antibacterial activity against Staphylococcus aureus ATCC […] after 18 to 24 hrs by twofold serial dilution method; how it was run: as §1
[18] = system: Escherichia coli; assay: Antibacterial activity against Escherichia coli ATCC 25922 after 18 to 24 hrs by twofold serial dilution method; how it was run: as §1
[19] = system: Klebsiella pneumoniae; assay: Antibacterial activity against Klebsiella pneumoniae 09-22 after 18 to 24 hrs by twofold serial dilution method; how it was run: as §1
[20] = system: Klebsiella pneumoniae; assay: Antibacterial activity against Klebsiella pneumoniae 09-21 after 18 to 24 hrs by twofold serial dilution method; how it was run: as §1
[21] = system: Enterococcus faecalis; assay: Antibacterial activity against Enterococcus faecalis 08-12 after 18 to 24 hrs by twofold serial dilution method; how it was run: as §1
[22] = system: Pseudomonas aeruginosa; assay: Antibacterial activity against Pseudomonas aeruginosa 09-34 after 18 to 24 hrs by twofold serial dilution method; how it was run: as §1
[23] = system: Staphylococcus aureus; assay: Antibacterial activity against methicillin-sensitive Staphylococcus aureus 08-2 after 18 to 24 hrs by twofold serial dilution method; how it was run: as §2
[24] = system: Staphylococcus epidermidis; assay: Antibacterial activity against methicillin-sensitive Staphylococcus epidermidis 09-3 after 18 to 24 hrs by twofold serial dilution method; how it was run: as §2
[25] = system: Pseudomonas aeruginosa; assay: Antibacterial activity against Pseudomonas aeruginosa 09-35 after 18 to 24 hrs by twofold serial dilution method; how it was run: as §1

Structure (SMILES)	MIC [1] [µg/mL]	MIC [2] [µg/mL]	MIC [3] [µg/mL]	MIC [5] [µg/mL]	MIC [9] [µg/mL]	MIC [10] [µg/mL]	MIC [11] [µg/mL]	MIC [12] [µg/mL]	MIC [13] [µg/mL]	MIC [14] [µg/mL]	MIC [15] [µg/mL]	MIC [16] [µg/mL]	MIC [17] [µg/mL]	MIC [18] [µg/mL]	MIC [19] [µg/mL]	MIC [20] [µg/mL]	MIC [21] [µg/mL]	MIC [23] [µg/mL]	MIC [24] [µg/mL]	MIC [25] [µg/mL]	other results
CO/N=C1\CN(c2nc3c(cc2F)c(=O)c(C(=O)O)cn3C2CC2)CC1/C(N)=N\O (stereo not given)	> 128	2 (≈ 4.78 µM)	8 (≈ 19.1 µM)	> 128	> 128	> 128	4 (≈ 9.56 µM)	128 (≈ 306 µM)	> 128	1 (≈ 2.39 µM)	128 (≈ 306 µM)	> 128	1 (≈ 2.39 µM)	128 (≈ 306 µM)	32 (≈ 76.5 µM)	> 128	4 (≈ 9.56 µM)	1 (≈ 2.39 µM)	128 (≈ 306 µM)	> 128	MIC [4]: 1 µg/mL (≈ 2.39 µM); MIC [6]: 2 µg/mL (≈ 4.78 µM); MIC [7]: 8 µg/mL (≈ 19.1 µM); MIC [8]: 2 µg/mL (≈ 4.78 µM); MIC [22]: 8 µg/mL (≈ 19.1 µM)
CCO/N=C1\CN(c2c(F)cc3c(=O)c(C(=O)O)cn(CC)c3c2F)CC1/C(N)=N\OCC (stereo not given)	> 128	> 128	> 128	> 128	> 128	> 128	> 128	> 128	> 128	> 128	> 128	> 128	8 (≈ 17.2 µM)	> 128	> 128	> 128	> 128	> 128	> 128	> 128	MIC [6]: > 128 µg/mL; MIC [7]: > 128 µg/mL; MIC [8]: > 128 µg/mL; MIC [22]: > 128 µg/mL
CO/N=C1\CN(c2nc3c(cc2F)c(=O)c(C(=O)O)cn3C2CC2)CC1/C(N)=N\OC (stereo not given)	> 128	0.25 (≈ 0.578 µM)	128 (≈ 296 µM)	> 128	> 128	> 128	64 (≈ 148 µM)	0.25 (≈ 0.578 µM)	> 128	1 (≈ 2.31 µM)	0.25 (≈ 0.578 µM)	> 128	0.25 (≈ 0.578 µM)	128 (≈ 296 µM)	1 (≈ 2.31 µM)	> 128	> 128	1 (≈ 2.31 µM)	0.25 (≈ 0.578 µM)	64 (≈ 148 µM)	MIC [4]: 0.25 µg/mL (≈ 0.578 µM); MIC [6]: 1 µg/mL (≈ 2.31 µM); MIC [7]: > 128 µg/mL; MIC [8]: > 128 µg/mL; MIC [22]: > 128 µg/mL
CCO/N=C1\CN(c2nc3c(cc2F)c(=O)c(C(=O)O)cn3C2CC2)CC1/C(N)=N\OC (stereo not given)	> 128	0.25 (≈ 0.56 µM)	64 (≈ 143 µM)	> 128	> 128	> 128	64 (≈ 143 µM)	0.25 (≈ 0.56 µM)	> 128	128 (≈ 287 µM)	0.25 (≈ 0.56 µM)	> 128	0.5 (≈ 1.12 µM)	> 128	1 (≈ 2.24 µM)	> 128	> 128	0.25 (≈ 0.56 µM)	0.25 (≈ 0.56 µM)	64 (≈ 143 µM)	MIC [4]: 0.125 µg/mL (≈ 0.28 µM); MIC [6]: 0.25 µg/mL (≈ 0.56 µM); MIC [7]: > 128 µg/mL; MIC [8]: 128 µg/mL (≈ 287 µM); MIC [22]: > 128 µg/mL
CCO/N=C(/N)C1CN(c2nc3c(cc2F)c(=O)c(C(=O)O)cn3C2CC2)C/C1=N\OC (stereo not given)	> 128	0.125 (≈ 0.28 µM)	> 128	> 128	> 128	> 128	> 128	0.25 (≈ 0.56 µM)	> 128	2 (≈ 4.48 µM)	2 (≈ 4.48 µM)	> 128	2 (≈ 4.48 µM)	> 128	16 (≈ 35.8 µM)	> 128	> 128	2 (≈ 4.48 µM)	0.25 (≈ 0.56 µM)	> 128	MIC [4]: 0.25 µg/mL (≈ 0.56 µM); MIC [6]: > 128 µg/mL; MIC [7]: > 128 µg/mL; MIC [8]: > 128 µg/mL; MIC [22]: > 128 µg/mL
CCO/N=C1\CN(c2nc3c(cc2F)c(=O)c(C(=O)O)cn3C2CC2)CC1/C(N)=N\OCC (stereo not given)	> 128	32 (≈ 69.5 µM)	> 128	> 128	> 128	> 128	128 (≈ 278 µM)	> 128	> 128	8 (≈ 17.4 µM)	> 128	> 128	2 (≈ 4.34 µM)	128 (≈ 278 µM)	128 (≈ 278 µM)	> 128	> 128	8 (≈ 17.4 µM)	> 128	> 128	MIC [4]: 8 µg/mL (≈ 17.4 µM); MIC [6]: > 128 µg/mL; MIC [7]: > 128 µg/mL; MIC [8]: > 128 µg/mL; MIC [22]: > 128 µg/mL
CO/N=C1\CN(c2nc3c(cc2F)c(=O)c(C(=O)O)cn3-c2ccc(F)cc2F)CC1/C(N)=N\OC (stereo not given)	> 128	0.25 (≈ 0.496 µM)	128 (≈ 254 µM)	> 128	> 128	> 128	128 (≈ 254 µM)	0.25 (≈ 0.496 µM)	> 128	0.5 (≈ 0.991 µM)	0.25 (≈ 0.496 µM)	> 128	0.5 (≈ 0.991 µM)	128 (≈ 254 µM)	1 (≈ 1.98 µM)	> 128	> 128	0.25 (≈ 0.496 µM)	0.5 (≈ 0.991 µM)	128 (≈ 254 µM)	MIC [4]: 0.25 µg/mL (≈ 0.496 µM); MIC [6]: 0.25 µg/mL (≈ 0.496 µM); MIC [7]: > 128 µg/mL; MIC [8]: 16 µg/mL (≈ 31.7 µM); MIC [22]: > 128 µg/mL
C[C@H]1COc2c(N3CCN(C)CC3)c(F)cc3c(=O)c(C(=O)O)cn1c23.C[C@H]1COc2c(N3CCN(C)CC3)c(F)cc3c(=O)c(C(=O)O)cn1c23.O [LEVOFLOXACIN]	8	0.25	16	2	8	8	0.5	2	16	0.25	0.125	16	0.06	0.125	16	8	4	0.06	0.125	0.25	MIC [4]: 0.25 µg/mL
